Assay outcomes (PubChem)
EP2 antag = human EP2 receptor antagonists, primary screen, TR-FRET cAMP, C6 glioma cells; AID 1422, 2008; inhibition, % at 25 µM; C6 glioma cells expressing human EP2; cells stimulated with saturating PGE2; hit rate 0.52% among 260,000;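 active = percent inhibition above 40 after rounding to a whole number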;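 note: rat C6 glioma host cells with rolipram phosphodiesterase inhibitor present; the protocol text gives 20 µM as final concentration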
GPR7 antagonist = GPR7 receptor antagonists, primary screen, cell-based, fluorescence, single concentration; AID 1861, 2009; GPR7-expressing cells, fluorescence antagonist assay; Neuropeptides B/W receptor type 1 (Homo sapiens), P48145; inhibition, % at 4.4 µM; hit rate 1.1% among 290,000; in the data active = inhibition above about 16%, passing the limit was not always enough;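 note: cells stimulated with the agonist NPW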
Target sequence (P48145 whole entry, looked up): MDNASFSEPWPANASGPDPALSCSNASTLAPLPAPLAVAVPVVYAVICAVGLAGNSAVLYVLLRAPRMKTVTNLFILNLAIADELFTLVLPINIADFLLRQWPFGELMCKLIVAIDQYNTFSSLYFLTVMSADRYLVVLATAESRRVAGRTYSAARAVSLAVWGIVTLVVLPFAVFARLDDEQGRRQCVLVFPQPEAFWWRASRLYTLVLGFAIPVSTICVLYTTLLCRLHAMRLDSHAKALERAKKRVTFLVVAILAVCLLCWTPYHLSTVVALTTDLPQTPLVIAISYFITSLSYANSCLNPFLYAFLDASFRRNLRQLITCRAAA
CHO parental Ca = ATP-evoked calcium signal inhibitors, parental CHO, primary screen, counter-screen for OX1R antagonist project, cell-based, fluorescence, Fluo-8 calcium dye. parental CHO-K1, ATP-induced calcium, Fluo-8 fluorescence. inhibition, % at 5.6 µM. hit rate 0.63% among 330,000. AID 463079, 2010;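 active = inhibition above that plate's mean sample inhibition plus 3 SD, cut at about 26% in these data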
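Material – parental CHO cells · Reagent – ATP stimulus · Compound – single nominal dose of 5.6 µM per compound · Detection – Fluo-8 fluorescence · Read-out basis – percent inhibition of calcium signal · Controls – ATP-challenged DMSO wells low, unchallenged DMSO wells high · Repeats – no replicates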
OX1R antag-1 = OX1R (HCRTR1) antagonists, primary screen, fluorescence, CHO/OX1R cells, Fluo-8 calcium, orexin A; hit rate 0.43% among 330,000; Fluo-8 calcium fluorescence; inhibition, % at 5 µM; AID 434989, 2010;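 active = inhibition above its plate's threshold, mean inhibition of all tested compounds on the plate plus 3 SD, cut at about 37% in these data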
Target sequence (O43613 whole entry, looked up): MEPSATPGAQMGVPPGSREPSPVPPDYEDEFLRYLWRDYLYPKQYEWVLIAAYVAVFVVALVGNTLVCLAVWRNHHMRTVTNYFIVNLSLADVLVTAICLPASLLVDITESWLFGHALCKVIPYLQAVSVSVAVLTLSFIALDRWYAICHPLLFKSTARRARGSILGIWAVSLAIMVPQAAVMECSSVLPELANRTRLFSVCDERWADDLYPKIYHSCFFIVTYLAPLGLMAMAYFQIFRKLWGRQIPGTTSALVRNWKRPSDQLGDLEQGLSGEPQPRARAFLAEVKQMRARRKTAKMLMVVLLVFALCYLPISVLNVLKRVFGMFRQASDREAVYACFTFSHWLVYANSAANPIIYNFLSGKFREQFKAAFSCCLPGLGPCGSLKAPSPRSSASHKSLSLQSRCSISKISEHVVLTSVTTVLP
EP2 mod = EP2 receptor modulators, cAMP readout, primary screen, cell-based, HTRF cAMP, PGE2 stimulation; EP2-expressing cells, cAMP HTRF FRET, PGE2 co-stimulation; induction, % at 25 µM; hit rate 0.83% among 260,000;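 active = compounds whose cAMP rise, as percent of the full-agonist control response, exceeds 60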;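 note: rat C6 glioma line stably carrying human EP2 under a CMV promoter; the protocol text gives 20 µM as final concentration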
OX1R antag-2 = antagonists of human orexin 1 receptor (OX1R). Orexin/Hypocretin receptor type 1 (Homo sapiens), O43613. OX1R-expressing cells, FRET antagonist read-out. hit rate 1.8% among 330,000. AID 485270, 2010. inhibition, % at 6.6 µM; in the data active = inhibition mostly above about 38%, no sharp cut-off; inactive = mostly below about 40%
Large screens that a line does not name were inactive. An excerpt weighted towards active compounds, which were near 3.7% of everything screened.

O=C(NNc1ccc([N+](=O)[O-])cc1[N+](=O)[O-])c1ccco1	OX1R antag-2 86 (no result: EP2 antag, EP2 mod)
NC(=O)c1cc(NC(=O)CCCc2nc3ccccc3s2)cc(C(N)=O)c1	none
CCN(CC)CCNC(=O)c1ccc2c(c1NCCO)C(=O)c1ccccc1C2=O	EP2 antag 56, OX1R antag-2 89
Cc1ccc(C(=O)Nc2cccc(-c3cn4ccccc4n3)c2)cc1	none
CN1CCN(S(=O)(=O)c2cccc3nsnc23)CC1	OX1R antag-2 40.2 (no result: EP2 antag, EP2 mod)
O=C1N(Nc2ccccc2)C(c2ccc(Br)cc2)C12CCCC2 (centres undefined)	none
COc1ccc(/C=C/C(=O)NCC(=O)N/N=C/c2cccnc2)cc1	none
COc1ccc(OC)c(C2C(C(=O)c3ccc(C)o3)=C(O)C(=O)N2CCCN2CCOCC2)c1 (centres undefined)	none (no result: EP2 antag, EP2 mod)
CCN(CC)CC(=O)Nc1cc(N(C)C)nc2ccccc12	none
Nc1nc(N)nc(-c2ccccc2O)n1	none
CN(C)C[C@H]1CCC2=C(C1=O)C(c1ccc(Cl)c(Cl)c1)C1=C(CC[C@H](CN(C)C)C1=O)O2	EP2 antag 55 (no result: GPR7 antagonist, CHO parental Ca, OX1R antag-1, OX1R antag-2)
COc1ccc(/C=C/c2cc[n+](C(=O)Cc3ccccc3)cc2)cc1	OX1R antag-2 73
O=C(O)c1cc([N+](=O)[O-])ccc1C(=O)Nc1ccccc1	EP2 mod 61
O=C(O)c1oc2ccccc2c1CSc1ccc(Cl)cc1	OX1R antag-2 63.1 (no result: EP2 antag, EP2 mod)
C[C@H]1CN(S(=O)(=O)c2ccc3c(c2)OCCO3)CCN1S(=O)(=O)c1c(F)cccc1F	none (no result: EP2 antag, GPR7 antagonist, EP2 mod)
CCOC(=O)c1sc(NC(C)=O)cc1C	none
COc1ccc(CCn2nnnc2C(C(C)C)N2CCN(c3ccccc3F)CC2)cc1OC (centres undefined)	none (no result: GPR7 antagonist, CHO parental Ca, OX1R antag-1, OX1R antag-2)
CC(C)S(=O)(=O)c1csc(NC(=O)Nc2cccc([N+](=O)[O-])c2)c1Cl	EP2 antag 54.0
O=C(NC(=S)N1CCN(c2ccccc2)CC1)c1c(F)cccc1F	none (no result: EP2 antag, EP2 mod)
O=C(N/N=C/c1ccccc1)NC1CCCCC1	EP2 mod 63.9
Cc1ccc(S(=O)(=O)C/N=C(/NC(=S)N(c2ccccc2)c2ccccc2)c2ccccc2)cc1	EP2 mod 61
Cc1ccc([N+](=O)[O-])c(C(=O)N/N=C/c2cccnc2)c1	OX1R antag-2 41.5
CCC(C)NC(=O)COC(=O)c1cccnc1Nc1ccccc1F (centres undefined)	OX1R antag-2 62
Cn1c(=S)n(/N=C/c2ccc3c(c2)OCO3)c2ccccc21	EP2 mod 64.4
O=C(NCC1CCCO1)c1ccc([N+](=O)[O-])s1 (centres undefined)	OX1R antag-2 70 (no result: EP2 antag, EP2 mod)
O=C1c2ccccc2-c2nnc(-c3ccc(O)cc3)cc21	none
Cc1ccc(-c2nnn(CC(=O)NCC3CC3)n2)cc1	none (no result: GPR7 antagonist, CHO parental Ca, OX1R antag-1, OX1R antag-2)
O=C(CS(=O)CC(=O)N(CC(=O)NC1CCCC1)C1CCCC1)Nc1ccc(F)cc1 (centres undefined)	none
Oc1ccc(Cl)cc1C=Nc1ccccc1Br	none
COc1nc(SCC(=O)Nc2ccccc2Cl)nc(N(C)C)n1	none
CCOC(=O)N1CCN(S(=O)(=O)c2ccc(C(=O)N(CCN(C)C)c3nc4ccc(CC)cc4s3)cc2)CC1	none (no result: EP2 antag, EP2 mod)
N#Cc1c(-c2ccco2)cc(C2CC2)nc1SCC(=O)c1ccccc1	none
O=C1C=C(N2CCN(c3ccccn3)CC2)C(=O)c2c(O)ccc(O)c21	EP2 antag 66 (no result: GPR7 antagonist, CHO parental Ca, OX1R antag-1, OX1R antag-2)
Cc1ccc2c(c1)c1c3n2CC(=C2C(=O)OC(C)(C)OC2=O)NC3CCC1 (centres undefined)	OX1R antag-2 43
O=C(Nc1ccccc1)c1cccc(S(=O)(=O)Oc2ccc([N+](=O)[O-])cc2)c1	GPR7 antagonist 26
CN(C)S(=O)(=O)N1CCN(CC(O)COc2ccc3cc(Br)ccc3c2)CC1 (centres undefined)	CHO parental Ca 40.0
CCCCn1c(N)c(N(CC(C)C)C(=O)c2cccc(OCc3ccccc3)c2)c(=O)[nH]c1=O	none (no result: EP2 antag, GPR7 antagonist, EP2 mod)
Cc1noc(C)c1S(=O)(=O)N1CCN(c2ccc(Cl)cc2)CC1	none (no result: EP2 antag, EP2 mod)
COc1ccc2nc(NNC(=O)c3cc(=O)c4ccccc4o3)sc2c1	none
Cc1nnc(NC(=O)C2CCN(S(=O)(=O)c3cc([N+](=O)[O-])ccc3Cl)CC2)o1	OX1R antag-2 27.9 (no result: EP2 antag, GPR7 antagonist, EP2 mod)
O=C(/C=C/c1ccc([N+](=O)[O-])cc1)NCC1CCCO1 (centres undefined)	OX1R antag-2 59
O=C(CCC(=O)Nc1ccc(F)cc1)N/N=C/c1ccc(O)cc1O	none
CCc1cc2c(-c3ccccc3)cc(=O)oc2c(CN2CCOCC2)c1O	none
CC1CCN(S(=O)(=O)c2cn(C)c(=O)n(C)c2=O)CC1	none
CC(C)c1cccc(C(C)C)c1NC(=O)COC(=O)c1ccc2c(c1)S(=O)(=O)c1ccccc1C2=O	none
CCOC(=O)c1c(C)[nH]c(C(=O)COC(=O)c2ccc(O)cc2)c1C	CHO parental Ca 27
COc1ccc(C2C3=C(CCCC3=O)Nc3n[nH]c(C)c32)cc1OC (centres undefined)	none
CCc1cc2cc3c(cc2nc1SCC(=O)NCc1ccccc1)OCO3	EP2 mod 81.1 (no result: GPR7 antagonist, CHO parental Ca, OX1R antag-1, OX1R antag-2)
CCC(C)c1ccc(NC(=S)NCCn2cc(Cl)cn2)cc1 (centres undefined)	CHO parental Ca 45.1
COc1ccc(-c2nc(S(=O)(=O)c3ccc(C)cc3)c(N3CCCC3)o2)cc1	none
Cn1c2ccccc2c2cc(C(=O)OCC(=O)N3CC(=O)Nc4ccccc43)sc21	EP2 antag 53.0
Cc1cc2cc3c(cc2nc1SCC(=O)Nc1cccc(F)c1)OCO3	EP2 mod 65.6 (no result: GPR7 antagonist, CHO parental Ca, OX1R antag-1, OX1R antag-2)
CCn1c(SCC(=O)Nc2cc(C)on2)nc2sc3c(c2c1=O)CCCC3	none (no result: EP2 antag)
O=[N+]([O-])c1cccc(C2NCC(c3ccccc3Cl)c3c2[nH]c2ccccc32)c1 (centres undefined)	CHO parental Ca 50, OX1R antag-1 53
O=[N+]([O-])c1cnccc1Nc1ccccc1	OX1R antag-2 57.7
CS(=O)(=O)c1ccc2nc(NC(=O)CS(=O)(=O)Cc3ccccc3)sc2c1	OX1R antag-2 71
Cc1nc(Nc2ccccc2Cl)sc1C(=O)Nc1ccccc1	none
COc1ccccc1N(CC(O)Cn1c2ccccc2c2ccccc21)S(=O)(=O)c1ccccc1 (centres undefined)	none
COc1cc(-c2nc(C(=O)NCC3CCCO3)cc3c2[nH]c2ccccc23)cc(OC)c1OC (centres undefined)	none (no result: EP2 antag, EP2 mod)
Clc1ccccc1OCc1nnc(-c2ccccc2Br)o1	none
